This is an account of results in ChEMBL document CHEMBL2321757, “Anti-leukemic activity of ubiquinone-based compounds targeting trans-plasma membrane electron transport” (J Med Chem, 2013).

pIC50: −log10 of the molar value. Active and inactive are the calls of the source. The rule behind the calls is not given here. A value given as a limit tells only on which side of the number the result lay.

Assay [1] concerns HL-60. Put plainly: Antiproliferative activity against human mitochondrial gene-knockout HL60 cells after 48 hrs by MTT assay. Type of assay: functional, cell-based. The note with it: HL-60, 48 h. In outline: (§1)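 HL60 cells were grown in RPMI-1640 with 5% FBS. The mtDNA-knockout line was derived by 6−8 weeks in ethidium bromide (50 ng/mL) and kept with 50 μg/mL uridine and 1 mM pyruvate. Compound in DMSO was serially diluted 3-fold in RPMI […], in triplicate. Cells at 0.2 × 10⁶/mL final ran 48 h at 37 °C, 5% CO₂. MTT was added for 2 h, then overnight lysis, read at A570. IC50 is a dose-response mean ± SEM (n = 2/3).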
For orientation: Formazan colour is commonly taken as a measure of viable cells.

The subject of assay [2] is HL-60. Kind of assay: Antiproliferative activity against human HL60 cells after 48 hrs by MTT assay. Type of assay: functional, cell-based. As to conditions: HL-60, 48 h. An outline of the steps:
as §1

Assay [3] in a line: Inhibition of tPMET complex in human mitochondrial gene-knockout HL60 cells after 30 mins by WST-1/mPMS reduction assay. Type of assay: cell-based. As to conditions: HL-60, 0.5 h. An outline of the steps:
(§2)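 Exponential-phase cells were resuspended in HBSS at 1.0 × 10⁶ cells/mL final. Compound in DMSO was serially diluted 10-fold in HBSS from 200 μM, in triplicate, and preincubated 30 min at 37 °C, 5% CO₂. WST-1 (500 μM final) with mPMS (20 μM final) was then added. Reduction was read in real time at 450 nm over 40 min. IC50 is a dose-response mean ± SEM (n = 2/3).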

The nature of assay [4]: Inhibition of tPMET complex in human HL60 cells after 30 mins by WST-1/mPMS reduction assay. Type of assay: cell-based. As to conditions: HL-60, 0.5 h. In outline: as §2
The subject of assay [5] is HL-60. Put plainly: Induction of apoptosis in human HL60 cells at 30 uM after 24 hrs by propidium iodide staining-based flow cytometric analysis. The format is functional, cell-based.
Assay [6] has as its system HL-60. Kind of assay: Induction of apoptosis in human mitochondrial gene-knockout HL60 cells at 30 uM after 72 hrs by propidium iodide staining-based flow cytometric analysis. Type of assay: functional, cell-based.
Assay [7] relates to HL-60. Put plainly: Cell cycle arrest in human mitochondrial gene-knockout HL60 cells assessed as accumulation at G2 phase at 30 uM after 24 hrs by propidium iodide staining-based flow cytometric analysis (reference value: 18 %). Type of assay: functional. Background: In flow cytometry, cells or beads pass a laser one at a time.
For assay [8], the system named is HL-60. Put plainly: Cell cycle arrest in human mitochondrial gene-knockout HL60 cells assessed as accumulation at S phase at 30 uM after 24 hrs by propidium iodide staining-based flow cytometric analysis (reference value: 24 %). The format is functional.
Assay [9] concerns HL-60. Kind of assay: Cell cycle arrest in human mitochondrial gene-knockout HL60 cells assessed as accumulation at G1 phase at 30 uM after 24 hrs by propidium iodide staining-based flow cytometric analysis (reference value: 55 %). The format is functional.
For assay [10], the system named is HL-60. Put plainly: Cell cycle arrest in human mitochondrial gene-knockout HL60 cells assessed as accumulation at sub G1 phase at 30 uM after 24 hrs by propidium iodide staining-based flow cytometric analysis (reference value: 3 %). Type of assay: functional.
The test system of assay [11] is HL-60. Put plainly: Cell cycle arrest in human HL60 cells assessed as accumulation at G2 phase at 30 uM after 24 hrs by propidium iodide staining-based flow cytometric analysis (reference value: 22 %). The format is functional.
Assay [12] has as its system HL-60. Kind of assay: Cell cycle arrest in human HL60 cells assessed as accumulation at G1 phase at 30 uM after 24 hrs by propidium iodide staining-based flow cytometric analysis (reference value: 38 %). Type of assay: functional.
Assay [13] deals with HL-60. Kind of assay: Cell cycle arrest in human HL60 cells assessed as accumulation at sub G1 phase at 30 uM after 24 hrs by propidium iodide staining-based flow cytometric analysis (reference value: 11 %). The format is functional.
Assay [14] relates to HL-60. Put plainly: Cell cycle arrest in human HL60 cells assessed as accumulation at S phase at 30 uM after 24 hrs by propidium iodide staining-based flow cytometric analysis (reference value: 28 %). The format is functional.

One may read the pIC50 as the IC50 on a negative log10 scale, so that one unit is a factor of ten. On to `COC1=C(OC)C(=O)C(CCCCCCCCCCn2cc[n+](Cc3ccccc3)c2)=C(C)C1=O`, for which the pIC50 in the assay on HL-60 [1] is 5.30; in the assay on HL-60 [2] it was 5.70; in assay [3], 4.17; in [4], 5.05.
On to `COC1=C(OC)C(=O)C(CCCCCO)=C(C)C1=O`, for which the negative-log IC50 (pIC50) with HL-60 [1] was 5.10; in the assay on HL-60 [2], 4.89; in [3], 3.91; in assay [4] it was less than 3.70.
For `COC1=C(OC)C(=O)C(CCCCCCCCCCOCc2cccc(S(=O)(=O)O)c2)=C(C)C1=O`, in that order: 3.92, 3.84, 4.15 and 4.09.
On to `COC1=C(OC)C(=O)C(CCCCCCCCCCN2CCOCC2)=C(C)C1=O`, for which the pIC50 in the assay on HL-60 [1] was 4.82; in the assay with HL-60 [2], 5.52; in assay [3] it was 4.34; in [4] it was 4.48.
For `COC1=C(OC)C(=O)C(CCCCCCCCCCn2ccnc2)=C(C)C1=O`, in that order: 4.82, 5.52, 4.48 and 4.85.
For `COC1=C(OC)C(=O)C(CCCOCc2cccc(S(=O)(=O)O)c2)=C(C)C1=O`, in that order: less than 3.70, less than 3.70, less than 3.70 and less than 3.70.
For `COC1=C(OC)C(=O)C(CCCCCCCCCCN(Cc2ccccc2)Cc2ccccc2)=C(C)C1=O`, in that order: less than 3.70, 4.48, less than 3.70 and less than 3.70.
Turning to `COC1=C(OC)C(=O)C(CCCCCCCCCC[N+]2(C)CCOCC2)=C(C)C1=O`, the negative logarithm of the IC50 (pIC50) is less than 3.70 in the assay with HL-60 [1], 6.00 in the assay with HL-60 [2], less than 3.70 in assay [3] and 3.91 in assay [4].
Regarding `COC1=C(OC)C(=O)C(CCCCCCCCCCc2c(O)cc(O)cc2O)=C(C)C1=O`, the pIC50 in the assay on HL-60 [1] is less than 3.70; in the assay with HL-60 [2], less than 3.70; in assay [3], 5.05; in [4], 4.68.
In the case of `COC1=C(OC)C(=O)C(CCCCCCCCCC[N+](Cc2ccccc2)(Cc2ccccc2)Cc2ccccc2)=C(C)C1=O`, the outcome in the assay on HL-60 [5] was Active. Further, the pIC50 in the assay with HL-60 [1] was 5.52; with HL-60 [2], 5.70; in assay [3], 4.27; in [4], 4.85.
In the case of `COC1=C(OC)C(=O)C(CCCCCCCCCCOc2cc(O)cc(O)c2)=C(C)C1=O`, the outcome with HL-60 [6] and in the assay with HL-60 [5] was Active. Also, the negative logarithm of the IC50 (pIC50) was 4.20 with HL-60 [1], 4.80 in the assay on HL-60 [2], 4.89 in [3] and 5.22 in assay [4].
In the case of `COC1=C(OC)C(=O)C(CCCCCCCCCC[N+](C)(Cc2ccccc2)Cc2ccccc2)=C(C)C1=O.[I-]`, in the assay with HL-60 [5], the outcome was Active. Moreover, the Activity in the assay with HL-60 [7] was 0%; with HL-60 [8], 0%; in the assay with HL-60 [9] it was 35%; in the assay on HL-60 [10], 0%; with HL-60 [11], 10%; with HL-60 [12], 24%. In addition, the Activity in the assay on HL-60 [13] was 57%; in the assay with HL-60 [14], 8%. Besides, the pIC50 in the assay on HL-60 [1] is 5.52; in the assay on HL-60 [2], 5.52; in assay [3], 4.33; in assay [4] it was 5.00.
Take `COC1=C(OC)C(=O)C(CCCO)=C(C)C1=O`: the negative logarithm of the IC50 (pIC50) with HL-60 [1] was 4.82; with HL-60 [2] it was 4.89; in assay [3] it was 4.04; in [4], less than 3.70.
Take `COC1=C(OC)C(=O)C(CCCCCCCCCCn2cc[n+](C)c2)=C(C)C1=O`: the pIC50 was 4.36 in the assay on HL-60 [1], 4.46 in the assay with HL-60 [2], 4.11 in [3] and 4.64 in assay [4].
As to `COC1=C(OC)C(=O)C(CCCCCCCCCCO)=C(C)C1=O` [IDEBENONE], the Activity in the assay with HL-60 [7] turned out to be 15%; in the assay with HL-60 [8], 36%; with HL-60 [9], 36%; with HL-60 [10], 99%; in the assay with HL-60 [11] it was 35%; in the assay on HL-60 [12], 51%. Besides, the Activity with HL-60 [13] amounted to 12%; in the assay on HL-60 [14] it was 2%. For the same molecule, the pIC50 was less than 3.70 in the assay with HL-60 [1], 4.44 with HL-60 [2], 4.15 in [3] and 4.11 in assay [4].
